By IC50 is commonly meant the concentration needed to halve the response being measured.

Series [1] deals with RAW264.7. The series can be described thus: Cytotoxicity against mouse RAW264.7 cells upto 3 uM by MTT assay. The series is classed as cell-based. On the technique in general: Tetrazolium dyes change colour on reduction, which living cells bring about.
Series [2] is described as follows: (§1) Inhibition of LPS-induced NF-kappaB activation in mouse RAW264.7 cells after 24 hrs by SEAP reporter assay. The series is classed as cell-based. Conditions: RAW264.7, 24 h. The method, boiled down: (§2)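 RAW264.7 cells carrying a reporter plasmid with eight κB copies driving SEAP; seeded 5 × 10^4 cells/well, 3 h at 37 °C, then test agent at various concentrations plus LPS (1 µg/mL) for 24 h. Supernatant heated 65 °C 5 min, mixed with SEAP buffer (diethanolamine, MgCl2, L-homoarginine) 10 min 37 °C, then p-nitrophenyl phosphate at 37 °C; A405. IC50 values; means ± SD of six independent experiments.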
(Reporter assays use an easily measured gene product as a stand-in for the process of interest.)

The test system of series [3] is RAW264.7. The series is described as §1. The class given is cell-based. In a few lines: as §2
Series [4] has as its system RAW264.7. In words: Inhibition of LPS-induced NO production in mouse RAW264.7 cells after 24 hrs by Griess method. The series is classed as functional, cell-based. Conditions: RAW264.7, 24 h. The method, boiled down:
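RAW264.7 cells at 1 × 10^5 cells/well, 3 h incubation, then LPS (1 µg/mL) for 24 h with or without test agent. Supernatant nitrite measured as NO readout by Griess reaction (equal volume of 0.1% N-(1-naphthyl)ethylenediamine/1% sulfanilamide in 5% phosphoric acid); absorbance 570 nm. IC50 values; means ± SD of six independent experiments.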
In general terms: Nitrite, measured by Griess reagent, commonly stands in for NO production.

Consider `C=C1C(=O)[C@@]23[C@H](O)C[C@@H]4C(C)(C)CCC[C@@]4(C)[C@@H]2CC[C@@H]1[C@H]3O`, for which the results for the Activity result in the series on RAW264.7 [1] and in the series with RAW264.7 [3] were “Non-toxic” and “Dose-dependent effect”, respectively. For the same compound, the IC50 in series [2] is 110 nM; with RAW264.7 [4] it was 260 nM.

As for `C=C1C(=O)O[C@@H]2C3O[C@]3(C)CC/C=C(\C)CC[C@@H]12` (some centres undefined), the values for the IC50 (in series [2]; in the series on RAW264.7 [4]) were 2340 nM and 2010 nM, respectively.

For the compound `N=C(N)NN` [PIMAGEDINE], the half-inhibitory concentration (IC50) in the series with RAW264.7 [4] is 4060 nM.

Regarding `C=C1C(=O)[C@@]23[C@H](O)C[C@@H]4[C@@](C)(COC(C)=O)CCC[C@@]4(C)[C@@H]2CC[C@@H]1[C@H]3O`, the Activity entry in the series on RAW264.7 [1] was “Non-toxic”; with RAW264.7 [3], “Dose-dependent effect”. The 50% inhibitory concentration (IC50) in series [2] was found to be 70 nM; in the series on RAW264.7 [4] it was 150 nM.

For the compound `C=C1C(=O)[C@]23C[C@H]1CC[C@H]2[C@]1(C)CCC[C@](C)(COC(C)=O)[C@H]1C[C@H]3O`, the Activity result in the series with RAW264.7 [1] is “Non-toxic”; in the series on RAW264.7 [3] it was “Dose-dependent effect”. For the same compound, the IC50 worked out at 100 nM in series [2] and 210 nM in the series on RAW264.7 [4].

Turning to `C=C1C(=O)[C@@]23[C@H](O)C[C@@H]4C(C)(C)CC[C@@H](OC(C)=O)[C@@]4(C)[C@@H]2CC[C@@H]1[C@H]3O`, the Activity entry with RAW264.7 [1] is “Non-toxic”; in the series with RAW264.7 [3], “Dose-dependent effect”. Further, the IC50 is 420 nM in series [2] and 470 nM in the series on RAW264.7 [4].

These data come from ChEMBL document CHEMBL1147217, “ent-Kaurane diterpenoids from croton tonkinensis inhibit LPS-induced NF-kappaB activation and NO production” (J Nat Prod, 2003).
